ChEMBL document CHEMBL3997773, “Synthesis of C-4-Substituted Steviol Derivatives and Their Inhibitory Effects against Hepatitis B Virus” (J Nat Prod, 2016)
Activity calls are given as the source filed them. No cut-off for these calls is given here.

Columns and labels:
Huh-7 [1] = assay: Decrease in SAPK/JNK protein expression in human HuH7 cells transfected with pHBV1.2 at 2.5 to 10 ug/ml after 2 days by immunoblot method
Huh-7 [2] = assay: Decrease in p38 MAPK protein expression in human HuH7 cells transfected with pHBV1.2 at 10 ug/ml after 2 days by immunoblot method relative to control
[3] = tested on: Hepatitis B virus subtype adw2; assay: Antiviral activity against Hepatitis B virus subtype adw2 infected in human HuH7 cells cotransfected with pCMV-p65 assessed as inhibition of viral DNA replication at 10 ug/ml after 2 days by RT-PCR method; type: functional, cell-based
How it was run: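 Huh7 cells were cotransfected with pHBV1.2 and, where stated, 0.5 or 2.5 μg pCMV-p65 (or empty vector) for 2 days, then treated at 10 μg/mL for 2 days. In separate wells, HBV-expressing cells received 10 μg/mL with or without anisomycin (10 μM) for 2 days. Secreted viral particles were kit-isolated and HBV DNA was measured by real-time PCR, n = 3.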

[4] = Selectivity index, ratio of TC50 for human HepG2.2.15 cells to IC50 for Hepatitis B virus subtype adw2 infected in human HuH7 cells assessed as inhibition of viral DNA replication
Huh-7 [5] = assay: Decrease in IKKbeta protein expression in human HuH7 cells transfected with pHBV1.2 at 10 ug/ml after 2 days by immunoblot method relative to control; type: functional
How it was run: (§1)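 Huh7 cells were transfected with pHBV1.2 for 2 days, then treated at 2.5, 5 or 10 μg/mL for another 2 days. Whole-cell protein was extracted with protease inhibitors. NF-κB p65/p50, phospho-p65, IKKα/β and IκBα/phospho-IκBα were detected by immunoblot. Blots are representative of three experiments.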

[6] = biological target: Transcription factor p65 (Homo sapiens) (UniProt Q04206); assay: Decrease in NF-kB p65 phosphorylation in human HuH7 cells transfected with pHBV1.2 at 10 ug/ml after 2 days by immunoblot method relative to control; type: cell-based
How it was run: as §1

[7] = tested on: Hepatitis B virus subtype adw2; assay: Antiviral activity against Hepatitis B virus subtype adw2 infected in human HuH7 cells assessed as inhibition of viral DNA replication after 3 days by RT-PCR method; type: functional, cell-based
How it was run: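 HBV-expressing Huh7 cells were dosed at 2.5, 5 or 10 μg/mL for 3 days. Viral DNA was isolated from virion particles in the conditioned medium and quantified by real-time PCR. Mean ± SD, n = 3, compared with untreated cells.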

Huh-7 [8] = assay: Decrease in NF-kB p65 protein expression in human HuH7 cells transfected with pHBV1.2 at 2.5 ug/ml after 2 days by immunoblot method relative to control; type: functional
How it was run: as §1

[9] = Antiviral activity against Hepatitis B virus subtype adw2 infected in human HuH7 cells assessed as reduction in HBx level at 10 ug/ml after 2 days by immunoblot method relative to control; type: functional
How it was run: (§2)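 Huh7 cells were transfected with pHBV1.2 (1.2-fold HBV adw2 genome) for 2 days, then exposed to 2.5, 5 or 10 μg/mL for another 2 days. Whole-cell protein was extracted with protease inhibitors. SHBs, HBcAg and HBx were detected by immunoblot, with α-tubulin for comparison.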

[10] = biological target: T1, NF-kappa-B inhibitor alpha (Homo sapiens) (UniProt P25963); assay: Decrease in IKBalpha phosphorylation in human HuH7 cells transfected with pHBV1.2 at 5 ug/ml after 2 days by immunoblot method relative to control; type: cell-based
T1 sequence (whole entry): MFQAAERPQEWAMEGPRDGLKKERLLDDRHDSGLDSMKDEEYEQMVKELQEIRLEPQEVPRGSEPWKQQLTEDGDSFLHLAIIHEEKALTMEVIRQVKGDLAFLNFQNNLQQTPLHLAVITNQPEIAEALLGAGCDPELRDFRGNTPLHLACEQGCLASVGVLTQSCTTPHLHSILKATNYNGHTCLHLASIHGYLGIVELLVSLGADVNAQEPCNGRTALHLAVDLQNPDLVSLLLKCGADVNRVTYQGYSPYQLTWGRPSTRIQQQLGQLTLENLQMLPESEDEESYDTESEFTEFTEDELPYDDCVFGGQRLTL
How it was run: as §1

Huh-7 [11] = assay: Effect on NF-kB p50 protein expression in human HuH7 cells transfected with pHBV1.2 at 2.5 ug/ml after 2 days by immunoblot method relative to control; type: functional
How it was run: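 HBV adw2 genome plasmid pHBV1.2 transfected into Huh7 for 2 days, then 2.5, 5 or 10 μg/mL for another 2 days. Whole-cell protein extracted with protease inhibitors, then SDS-PAGE immunoblot for NF-κB and MAPK pathway proteins. Blots are representative of three sets of experiments.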

[12] = Cytotoxicity against human HepG2.2.15 cells assessed as reduction in cell viability after 3 days by MTS assay; conditions: read-out: TC50
Huh-7 [13] = assay: Decrease in ERK1/2 protein expression in human HuH7 cells transfected with pHBV1.2 at 2.5 to 10 ug/ml after 2 days by immunoblot method
[14] = Antiviral activity against Hepatitis B virus subtype adw2 infected in human HuH7 cells assessed as effect on HBx level at 2.5 ug/ml after 2 days by immunoblot method relative to control; type: functional
How it was run: as §2

Hepatitis B virus = assay: Decrease in HBV core promoter activity infected in human HuH7 cells cotransfected with pHBV1.2 at 10 ug/ml after 24 hrs by luciferase reporter gene assay; type: cell-based
How it was run: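 Huh7 cells were seeded for 24 h, then cotransfected with pHBV1.2, pRLSV40 and a pGL4.17-based Core (nt 1636-1851), S (nt 3114-220), PreS (nt 2438-2855) or X (nt 1071-1357) promoter-luciferase construct for 24 h. Cells were then treated at 10 μg/mL for 24 h and lysates were assayed for luciferase. Mean ± SD, n = 3.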

[15] = Antiviral activity against Hepatitis B virus subtype adw2 infected in human HuH7 cells assessed as inhibition of viral DNA replication by RT-PCR method; type: functional, cell-based; conditions: Huh-7
[16] = biological target: Transcription factor p65 (Homo sapiens) (UniProt Q04206); assay: Decrease in NF-kB p65 phosphorylation in human HuH7 cells transfected with pHBV1.2 at 5 ug/ml after 2 days by immunoblot method relative to control; type: cell-based
How it was run: as §1

[17] = biological target: Mitogen-activated protein kinase; ERK1/ERK2 (Homo sapiens) (UniProt P27361+P28482); assay: Decrease in ERK1/2 phosphorylation in human HuH7 cells transfected with pHBV1.2 at 2.5 to 10 ug/ml after 2 days by immunoblot method
Chain of Mitogen-activated protein kinase; ERK1/ERK2 (Homo sapiens) (P27361 whole entry, looked up): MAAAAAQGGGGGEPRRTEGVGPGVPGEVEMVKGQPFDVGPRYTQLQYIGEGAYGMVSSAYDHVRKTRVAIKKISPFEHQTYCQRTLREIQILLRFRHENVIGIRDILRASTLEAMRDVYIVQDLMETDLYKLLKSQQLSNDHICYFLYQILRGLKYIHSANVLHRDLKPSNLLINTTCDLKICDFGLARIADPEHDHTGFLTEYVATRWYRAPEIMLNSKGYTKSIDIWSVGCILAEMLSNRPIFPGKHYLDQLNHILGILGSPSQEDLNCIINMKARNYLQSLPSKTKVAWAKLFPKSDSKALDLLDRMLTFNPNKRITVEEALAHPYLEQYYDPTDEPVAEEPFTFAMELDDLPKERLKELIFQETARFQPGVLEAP
Chain of Mitogen-activated protein kinase; ERK1/ERK2 (Homo sapiens) (P28482 whole entry, looked up): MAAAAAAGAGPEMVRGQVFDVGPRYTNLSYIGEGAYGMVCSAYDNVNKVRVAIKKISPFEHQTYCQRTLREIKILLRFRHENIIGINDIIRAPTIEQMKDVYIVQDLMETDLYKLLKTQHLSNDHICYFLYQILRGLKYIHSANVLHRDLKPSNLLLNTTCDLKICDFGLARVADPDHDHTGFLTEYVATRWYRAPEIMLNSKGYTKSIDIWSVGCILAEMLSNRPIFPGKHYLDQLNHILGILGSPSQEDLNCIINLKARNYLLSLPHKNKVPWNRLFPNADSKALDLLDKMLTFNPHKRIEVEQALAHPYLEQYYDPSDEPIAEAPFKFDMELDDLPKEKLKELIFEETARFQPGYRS

Chain of Transcription factor p65 (Homo sapiens) (Q04206 whole entry): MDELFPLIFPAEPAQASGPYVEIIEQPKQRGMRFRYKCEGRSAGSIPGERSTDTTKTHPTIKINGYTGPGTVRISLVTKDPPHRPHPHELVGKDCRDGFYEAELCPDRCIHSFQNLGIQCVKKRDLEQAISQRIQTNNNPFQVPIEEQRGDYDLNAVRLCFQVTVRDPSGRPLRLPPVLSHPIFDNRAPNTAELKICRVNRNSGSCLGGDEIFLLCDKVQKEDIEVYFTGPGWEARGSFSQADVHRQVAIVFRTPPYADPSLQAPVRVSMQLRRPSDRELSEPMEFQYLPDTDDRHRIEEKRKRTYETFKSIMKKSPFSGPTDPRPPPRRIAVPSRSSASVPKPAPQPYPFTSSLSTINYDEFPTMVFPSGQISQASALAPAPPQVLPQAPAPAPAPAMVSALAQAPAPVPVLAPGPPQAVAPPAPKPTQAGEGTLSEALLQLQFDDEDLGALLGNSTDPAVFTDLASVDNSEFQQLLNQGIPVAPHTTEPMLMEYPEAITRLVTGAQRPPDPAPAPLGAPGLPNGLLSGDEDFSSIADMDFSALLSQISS

SMILES: C=C1C[C@@]23CC[C@H]4[C@@](C)(CCC[C@@]4(C)NC(=O)NCCCC)[C@@H]2CC[C@]1(O)C3
- Activity (Huh-7 [1]): Active
- fold change (FC) (Huh-7 [2]): 0.33
- inhibition [3]: inactive
- selectivity ratio [4]: 57.7
- fold change (FC) (Huh-7 [5]): 0.33
- fold change (FC) [6]: 0.23
- inhibition [7]: Dose-dependent effect
- fold change (FC) (Huh-7 [8]): 0.89
- fold change (FC) [9]: 0.15
- fold change (FC) [10]: 0.94
- fold change (FC) (Huh-7 [11]): 1.01
- CC50 at 72 h [12]: 972 µM
- Activity (Huh-7 [13]): Active
- fold change (FC) [14]: 1.12
- Activity (Hepatitis B virus): Active
- IC50 [15]: 16.9 µM
- fold change (FC) [16]: 0.88
- Activity [17]: Active
